From ChEMBL document CHEMBL1127018, “Synthesis and biological activity of spirocyclic benzopyran imidazolone potassium channel openers” (1993)

Legend:
A10 [1] = experiment: Percent decrease in fluorescence in a membrane potential assay using the A10 cell line derived from embryonic rat aorta at 1.0 uM; assay type: functional
Procedure, shortened: (§1)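 Postconfluent A10 cells (passage ≤20, grown in DMEM/15% FBS) equilibrated ≥15 min at 37 °C in 5 μM DiBAC₄(3) in EBSS with 20 mM HEPES, pH 7.3. Compound added from 1000X DMSO or water stocks. Fluorescence (ex 488, em 525 nm) imaged every 60 s at 37 °C from a field of about 50 cells and normalized between experiments.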

A10 [2] = experiment: Percent decrease in fluorescence in a membrane potential assay using the A10 cell line derived from embryonic rat aorta at 10.0 uM; assay type: functional; procedure, shortened: as §1
Rattus norvegicus [3] = experiment: Change in mean arterial pressure in anesthetized female rats at a dose of 0.30 mg/kg and a cumulative dose of 0.44 mg/kg; assay type: functional, Artery
Procedure, shortened: (§2)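 Fasted female Sprague-Dawley rats, 200–250 g, under iv α-chloralose/urethane/pentobarbital anesthesia. Mean arterial pressure recorded continuously through a femoral artery catheter, after 30 min postsurgical equilibration. Compound given iv in 20% DMA/saline as step doses (initial plus three higher) at 20-min intervals. ΔMAP from pretreatment averaged over 4–5 rats per group; vehicle controls pooled n = 6.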

Rattus norvegicus [4] = experiment: Change in heart rate in beats per minute in anesthetized female rats at a dose of 0.10 mg/kg and a cumulative dose of 0.14 mg/kg; assay type: functional
Procedure, shortened: (§3)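 Fasted female Sprague-Dawley rats, 200–250 g, anesthetized iv with α-chloralose 40 mg/kg, urethane 20 mg/kg and pentobarbital 20 mg/kg. Femoral vein cannulated for dosing; heart rate taken by tachograph triggered from the arterial pulse. Rectal temperature kept at 36–38 °C. Drug given iv in 20% DMA/saline as four rising bolus steps 20 min apart. ΔHR from pretreatment is the mean of 4–5 rats.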

Rattus norvegicus [5] = experiment: Change in mean arterial pressure in anesthetized female rats at a dose of 0.03 mg/kg and a cumulative dose of 0.04 mg/kg; assay type: functional, Artery; procedure, shortened: as §2
Rattus norvegicus [6] = experiment: Change in mean arterial pressure in anesthetized female rats at a dose of 0.01 mg/kg and a cumulative dose of 0.01 mg/kg; assay type: functional, Artery; procedure, shortened: as §2
Rattus norvegicus [7] = experiment: Change in heart rate in beats per minute in anesthetized female rats at a dose of 0.01 mg/kg and a cumulative dose of 0.01 mg/kg; assay type: functional; procedure, shortened: as §3
Rattus norvegicus [8] = experiment: Change in heart rate in beats per minute in anesthetized female rats at a dose of 0.30 mg/kg and a cumulative dose of 0.44 mg/kg; assay type: functional; procedure, shortened: as §3
Rattus norvegicus [9] = experiment: Change in mean arterial pressure in anesthetized female rats at a dose of 0.10 mg/kg and a cumulative dose of 0.14 mg/kg; assay type: functional, Artery; procedure, shortened: as §2
A10 [10] = experiment: Percent decrease in fluorescence in a membrane potential assay using the A10 cell line derived from embryonic rat aorta at 0.1 uM; assay type: functional; procedure, shortened: as §1
Rattus norvegicus [11] = experiment: Change in heart rate in beats per minute in anesthetized female rats at a dose of 0.03 mg/kg and a cumulative dose of 0.04 mg/kg; assay type: functional; procedure, shortened: as §3
A10 [12] = experiment: Percent decrease in fluorescence in a membrane potential assay using the A10 cell line derived from embryonic rat aorta at 0.01 uM; assay type: functional; procedure, shortened: as §1
A10 [13] = experiment: Percent decrease in fluorescence in a membrane potential assay using the A10 cell line derived from embryonic rat aorta at 0.001 uM; assay type: functional; procedure, shortened: as §1
Rattus norvegicus [14] = experiment: Change in heart rate in beats per minute in anesthetized female rats at a dose of 0.001 mg/kg and a cumulative dose of 0.001 mg/kg; assay type: functional; procedure, shortened: as §3
Rattus norvegicus [15] = experiment: Change in heart rate in beats per minute in anesthetized female rats at a dose of 0.010 mg/kg and a cumulative dose of 0.014 mg/kg; assay type: functional; procedure, shortened: as §3
Rattus norvegicus [16] = experiment: Change in heart rate in beats per minute in anesthetized female rats at a dose of 0.003 mg/kg and a cumulative dose of 0.004 mg/kg; assay type: functional; procedure, shortened: as §3
Rattus norvegicus [17] = experiment: Change in mean arterial pressure in anesthetized female rats at a dose of 0.010 mg/kg and a cumulative dose of 0.014 mg/kg; assay type: functional, Artery; procedure, shortened: as §2
Rattus norvegicus [18] = experiment: Change in mean arterial pressure in anesthetized female rats at a dose of 0.030 mg/kg and a cumulative dose of 0.044 mg/kg; assay type: functional, Artery; procedure, shortened: as §2
Rattus norvegicus [19] = experiment: Change in heart rate in beats per minute in anesthetized female rats at a dose of 0.030 mg/kg and a cumulative dose of 0.044 mg/kg; assay type: functional; procedure, shortened: as §3
Rattus norvegicus [20] = experiment: Change in mean arterial pressure in anesthetized female rats at a dose of 0.003 mg/kg and a cumulative dose of 0.004 mg/kg; assay type: functional, Artery; procedure, shortened: as §2
Rattus norvegicus [21] = experiment: Change in mean arterial pressure in anesthetized female rats at a dose of 0.001 mg/kg and a cumulative dose of 0.001 mg/kg; assay type: functional, Artery; procedure, shortened: as §2

CCSC1=NC(=O)C2(CC(C)(C)Oc3ccc(C#N)cc32)N1 (stereo unspecified)
Decrease (A10 [1]): 6% | Decrease (A10 [2]): 24%

CCOC1=NC(=O)C2(CC(C)(C)Oc3ccccc32)N1 (stereo unspecified)
Decrease (A10 [2]): <5%

CC1(C)Oc2ccc(C#N)cc2C(N2CCCC2=O)C1O (stereo unspecified) [CROMAKALIM]
Delta MAP (Rattus norvegicus [3]): -52.7 mmHg | Delta HR (Rattus norvegicus [4]): 65.6 beats min-1 | Delta MAP (Rattus norvegicus [5]): -22.6 mmHg | Delta MAP (Rattus norvegicus [6]): -14.7 mmHg | Delta HR (Rattus norvegicus [7]): 33.8 beats min-1 | Decrease (A10 [1]): 22% | Delta HR (Rattus norvegicus [8]): 63 beats min-1 | Delta MAP (Rattus norvegicus [9]): -36.1 mmHg | Decrease (A10 [10]): <5% | Delta HR (Rattus norvegicus [11]): 53.4 beats min-1

CSC1=NC(=O)C2(CC(C)(C)Oc3ccc(C#N)cc32)N1 (stereo unspecified)
Decrease (A10 [1]): 5% | Decrease (A10 [2]): 25%

CNC1=NC(=O)C2(CC(C)(C)Oc3ccc(C#N)cc32)N1 (stereo unspecified)
Decrease (A10 [1]): 19% | Decrease (A10 [10]): <5%

CC(C)NC1=NC(=O)C2(CC(C)(C)Oc3ccc(C#N)cc32)N1 (stereo unspecified)
Decrease (A10 [1]): 10% | Decrease (A10 [10]): <5%

CCCNC1=NC(=O)C2(CC(C)(C)Oc3ccc(Br)cc32)N1 (stereo unspecified)
Delta MAP (Rattus norvegicus [3]): -70.6 mmHg | Delta HR (Rattus norvegicus [4]): 46.3 beats min-1 | Decrease (A10 [12]): 12% | Delta MAP (Rattus norvegicus [5]): -56.7 mmHg | Delta MAP (Rattus norvegicus [6]): -25.6 mmHg | Delta HR (Rattus norvegicus [7]): 44.9 beats min-1 | Delta HR (Rattus norvegicus [8]): 92.8 beats min-1 | Delta MAP (Rattus norvegicus [9]): -70.1 mmHg | Decrease (A10 [10]): 28% | Delta HR (Rattus norvegicus [11]): 25.6 beats min-1

CSC1=NC(=O)C2(CC(C)(C)Oc3ccc(F)cc32)N1 (stereo unspecified)
Decrease (A10 [1]): 9% | Decrease (A10 [2]): 27%

CCSC1=NC(=O)C2(CC(C)(C)Oc3ccc(Br)cc32)N1 (stereo unspecified)
Delta MAP (Rattus norvegicus [3]): -25 mmHg | Delta HR (Rattus norvegicus [4]): 16.5 beats min-1 | Decrease (A10 [12]): 11% | Delta MAP (Rattus norvegicus [5]): -16.3 mmHg | Delta MAP (Rattus norvegicus [6]): -2.5 mmHg | Delta HR (Rattus norvegicus [7]): 15.5 beats min-1 | Delta HR (Rattus norvegicus [8]): 17.5 beats min-1 | Delta MAP (Rattus norvegicus [9]): -21.5 mmHg | Decrease (A10 [13]): 7% | Decrease (A10 [10]): 18% | Delta HR (Rattus norvegicus [11]): 29 beats min-1

CSC1=NC(=O)C2(CC(C)(C)Oc3ccccc32)N1 (stereo unspecified)
Decrease (A10 [2]): <5%

CC(C)(C)CNC1=NC(=O)C2(CC(C)(C)Oc3ccccc32)N1 (stereo unspecified)
Decrease (A10 [2]): 7%

CCNC1=NC(=O)C2(CC(C)(C)Oc3ccc(Br)cc32)N1 (stereo unspecified)
Decrease (A10 [1]): 19% | Decrease (A10 [10]): 26%

CC(C)NC1=NC(=O)C2(CC(C)(C)Oc3ccc(Br)cc32)N1 (stereo unspecified)
Decrease (A10 [1]): 22% | Decrease (A10 [10]): 5%

CCCSC1=NC(=O)C2(CC(C)(C)Oc3ccc(Br)cc32)N1 (stereo unspecified)
Decrease (A10 [1]): 15% | Decrease (A10 [10]): 6%

CSC1=NC(=O)C2(CC(C)(C)Oc3ccc([N+](=O)[O-])cc32)N1 (stereo unspecified)
Decrease (A10 [12]): 8% | Decrease (A10 [1]): 16% | Decrease (A10 [10]): 11%

CCCSC1=NC(=O)C2(CC(C)(C)Oc3ccc(C#N)cc32)N1 (stereo unspecified)
Decrease (A10 [1]): 17% | Decrease (A10 [10]): <5%

CNC1=NC(=O)C2(CC(C)(C)Oc3ccc(F)cc32)N1 (stereo unspecified)
Decrease (A10 [1]): 11% | Decrease (A10 [2]): 14%

CSC1=NC(=O)C2(CC(C)(C)Oc3ccc(Br)cc32)N1 (stereo unspecified)
Decrease (A10 [1]): 27% | Decrease (A10 [10]): 6%

CNC1=NC(=O)C2(CC(C)(C)Oc3ccc([N+](=O)[O-])cc32)N1 (stereo unspecified)
Decrease (A10 [12]): 15% | Decrease (A10 [13]): <5% | Decrease (A10 [10]): 38%

CCNC1=NC(=O)C2(CC(C)(C)Oc3ccc(F)cc32)N1 (stereo unspecified)
Delta MAP (Rattus norvegicus [3]): -44.6 mmHg | Delta HR (Rattus norvegicus [4]): 38 beats min-1 | Delta MAP (Rattus norvegicus [5]): -10.7 mmHg | Delta MAP (Rattus norvegicus [6]): -7.1 mmHg | Delta HR (Rattus norvegicus [7]): -0.4 beats min-1 | Decrease (A10 [1]): 24% | Delta HR (Rattus norvegicus [8]): 45.6 beats min-1 | Delta MAP (Rattus norvegicus [9]): -28 mmHg | Decrease (A10 [10]): 19% | Delta HR (Rattus norvegicus [11]): 1.7 beats min-1

CCNC1=NC(=O)C2(CC(C)(C)Oc3ccc(C#N)cc32)N1 (stereo unspecified)
Decrease (A10 [1]): 25% | Decrease (A10 [10]): 8%

CCCNC1=NC(=O)C2(CC(C)(C)Oc3ccccc32)N1 (stereo unspecified)
Decrease (A10 [1]): 7%

CCCNC1=NC(=O)C2(CC(C)(C)Oc3ccc(C#N)cc32)N1 (stereo unspecified)
Delta MAP (Rattus norvegicus [3]): -70 mmHg | Delta HR (Rattus norvegicus [4]): 29.8 beats min-1 | Decrease (A10 [12]): <5% | Delta MAP (Rattus norvegicus [5]): -50.8 mmHg | Delta MAP (Rattus norvegicus [6]): -23.6 mmHg | Delta HR (Rattus norvegicus [7]): 13.8 beats min-1 | Decrease (A10 [1]): 27% | Delta HR (Rattus norvegicus [8]): 39.2 beats min-1 | Delta MAP (Rattus norvegicus [9]): -66.2 mmHg | Decrease (A10 [10]): 21% | Delta HR (Rattus norvegicus [11]): 19.2 beats min-1

CCCNC1=NC(=O)C2(CC(C)(C)Oc3ccc(F)cc32)N1 (stereo unspecified)
Decrease (A10 [1]): 17% | Decrease (A10 [10]): 10%

CC(C)NC1=NC(=O)C2(CC(C)(C)Oc3ccccc32)N1 (stereo unspecified)
Decrease (A10 [2]): 13%

CNC1=NC(=O)C2(CC(C)(C)Oc3ccc(Br)cc32)N1 (stereo unspecified)
Decrease (A10 [1]): 17% | Decrease (A10 [10]): 22%

CCOC1=NC(=O)C2(CC(C)(C)Oc3ccc(F)cc32)N1 (stereo unspecified)
Decrease (A10 [1]): <5% | Decrease (A10 [2]): 13%

CCCNC1=NC(=O)C2(CC(C)(C)Oc3ccc([N+](=O)[O-])cc32)N1 (stereo unspecified)
Delta HR (Rattus norvegicus [14]): 6.8 beats min-1 | Delta HR (Rattus norvegicus [15]): 3.8 beats min-1 | Delta HR (Rattus norvegicus [16]): 3.3 beats min-1 | Decrease (A10 [12]): 19% | Delta MAP (Rattus norvegicus [17]): -66 mmHg | Delta MAP (Rattus norvegicus [18]): -72 mmHg | Decrease (A10 [13]): 8% | Delta HR (Rattus norvegicus [19]): 31.8 beats min-1 | Decrease (A10 [10]): 28% | Delta MAP (Rattus norvegicus [20]): -51.3 mmHg | Delta MAP (Rattus norvegicus [21]): -19.8 mmHg

CCNC1=NC(=O)C2(CC(C)(C)Oc3ccc([N+](=O)[O-])cc32)N1 (stereo unspecified)
Decrease (A10 [12]): 13% | Decrease (A10 [13]): 9% | Decrease (A10 [10]): 28%

CCOC1=NC(=O)C2(CC(C)(C)Oc3ccc(Br)cc32)N1 (stereo unspecified)
Decrease (A10 [1]): 20% | Decrease (A10 [10]): 5%

CC(C)NC1=NC(=O)C2(CC(C)(C)Oc3ccc(F)cc32)N1 (stereo unspecified)
Decrease (A10 [1]): 5% | Decrease (A10 [2]): 22%
